# CHT block: inhibitors of human choline transporter CHT | CHT-expressing cells, membrane potential dye, choline response; hits give low values | B-score at 10 µM | High affinity choline transporter 1 (Homo sapiens), Q9GZV3 | 310,000 tested, 0.86% active;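 active = B-score over 3 SD under the library average, and starting fluorescence ratio not unusually high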;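 also: choline stimulus applied at its EC90 after an EC20 pre-addition; B-score computed on integrated fluorescence ratio after choline addition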
# Rad51 HR inh: human RAD51 strand exchange inhibitors, primary screen, biochemical, fluorescence | hRad51 DNA strand exchange, fluorescence dequenching | inhibition, % at 10 µM | 200,000 tested, 0.085% active | AID 1385, 2008;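 active = inhibition above 40% at the single screening dose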;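 also: 0% = DMSO control wells and 100% = blanks with heterologous ssDNA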
#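 Test system: preformed human Rad51 ssDNA filaments; also added: Donor/quencher-labelled 47-bp dsDNA substrate; doses: 10 µM final, single point; times: 37 °C 15-min filament assembly, 30-min compound preincubation, 15-min exchange; detection: FRET fluorescence dequenching, excitation 485 nm, emission 520 nm; read-out basis: Fluorescence-based percent inhibition, control- and blank-normalised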
# KCC2 mod: KCC2 cotransporter modulators, thallium flux, primary screen, cell-based, HEK293 KCC2, FluoZin-2 fluorescence, MLSMR | Solute carrier family 12 member 5 (Homo sapiens), Q9H2X9 | KCC2 cells, thallium flux FluoZin-2 fluorescence | B-score of Tl+ flux slope (higher = more flux/activation; lower = inhibition) at 10 µM | 190,000 tested, 2.2% active;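 active = thallium flux slope and its plate-corrected score both differing from the plate sample mean at a set confidence after two filtering rounds, in either direction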;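 also: slope of fluorescence scaled to starting intensity during 10 to 20 s after thallium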
# Target sequence (Q9H2X9 whole entry, looked up): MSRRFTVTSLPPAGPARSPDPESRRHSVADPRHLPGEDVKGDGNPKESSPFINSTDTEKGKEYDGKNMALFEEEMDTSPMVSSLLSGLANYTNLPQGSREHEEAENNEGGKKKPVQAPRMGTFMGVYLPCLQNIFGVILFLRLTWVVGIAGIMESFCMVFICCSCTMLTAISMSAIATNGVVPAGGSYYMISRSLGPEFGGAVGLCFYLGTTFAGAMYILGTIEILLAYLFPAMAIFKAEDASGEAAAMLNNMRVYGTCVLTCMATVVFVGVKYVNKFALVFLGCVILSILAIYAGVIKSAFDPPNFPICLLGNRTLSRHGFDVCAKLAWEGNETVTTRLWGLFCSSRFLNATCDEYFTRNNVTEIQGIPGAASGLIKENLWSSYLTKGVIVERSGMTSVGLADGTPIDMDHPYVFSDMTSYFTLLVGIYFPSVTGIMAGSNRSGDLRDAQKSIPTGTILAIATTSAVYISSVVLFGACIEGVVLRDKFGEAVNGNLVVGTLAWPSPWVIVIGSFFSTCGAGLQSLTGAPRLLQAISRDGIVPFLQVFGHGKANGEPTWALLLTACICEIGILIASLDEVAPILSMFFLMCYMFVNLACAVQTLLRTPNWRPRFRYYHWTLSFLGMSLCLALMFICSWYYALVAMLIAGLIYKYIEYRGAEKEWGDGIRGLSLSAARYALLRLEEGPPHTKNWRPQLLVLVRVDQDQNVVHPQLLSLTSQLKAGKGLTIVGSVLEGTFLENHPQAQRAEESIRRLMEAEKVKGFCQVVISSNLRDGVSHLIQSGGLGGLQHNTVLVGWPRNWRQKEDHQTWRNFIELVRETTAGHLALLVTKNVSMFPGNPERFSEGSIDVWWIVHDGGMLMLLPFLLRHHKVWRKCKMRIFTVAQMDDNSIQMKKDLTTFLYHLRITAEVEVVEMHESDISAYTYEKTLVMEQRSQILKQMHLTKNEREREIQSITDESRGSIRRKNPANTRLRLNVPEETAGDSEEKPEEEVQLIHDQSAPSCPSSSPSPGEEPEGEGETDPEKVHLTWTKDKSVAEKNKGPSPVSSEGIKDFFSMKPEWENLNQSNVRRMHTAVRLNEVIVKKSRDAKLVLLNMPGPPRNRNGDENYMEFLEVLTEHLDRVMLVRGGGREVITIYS
# CHT allo act: CHT positive allosteric modulators, primary screen, cell-based, membrane potential dye, choline EC20; 310,000 tested, 0.49% active; CHT-expressing cells; hits give high values; LV-AA mutant CHT in HEK293 cells; High affinity choline transporter 1 (Homo sapiens), Q9GZV3; B-score at 10 µM;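 active = initial fluorescence not abnormally high and integrated response B-score, plate-corrected, over 3 SD above library mean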
# KCC2 secondary: KCC2 modulators in sodium-free buffer, confirmation, cell-based, HEK293 KCC2, thallium flux, secondary assay; 3,700 tested, 15% active; FluoZin2 fluorescence; hits give high values; shares compounds with KCC2 mod; AID 1713, 2009; normalised thallium flux (F/F0 slope) at 10 µM;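 active = thallium flux slope above the same plate's solvent-only control mean plus 3 SD; inconclusive = the two replicate wells disagree; inactive = no significant difference from solvent-only control wells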
# KCC2 bumet counter: thallium flux persisting under bumetanide in KCC2 cells, confirmation, counter-screen for KCC2 modulator project, cell-based, HEK293 KCC2, FluoZin2, secondary assay 3; normalized thallium flux at 10 µM; AID 1714, 2009; shares compounds with KCC2 mod; 3,700 tested, 49% active; HEK293-KCC2 + bumetanide/ouabain; hits give high values;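 active = thallium entry rate above the same plate's blocked-transporter control wells by more than 3 SD; inconclusive = the two repeat wells disagree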;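 also: raw slope of fluorescence over initial fluorescence between 10 and 20 s after thallium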
# KCC2 secondary2: KCC2 modulators without ouabain present, confirmation, cell-based, HEK293 KCC2, thallium flux, FluoZin2, secondary assay 2 | shares compounds with KCC2 mod | normalized thallium flux at 10 µM | thallium flux FluoZin2 fluorescence; actives lie on both sides; F/F0 rise rate, 10–20 s post-thallium | 3,700 tested, 23% active | AID 1715, 2009;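 active = thallium flux slope more than 3 SD above or below the plate's solvent-only control mean, mostly below; inconclusive = the two repeat wells disagreed; inactive = no significant shift from solvent-only controls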;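 also: raw slope with 0.1% DMSO as baseline and bumetanide as block control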
# HEK counter1: thallium flux modulation in parental HEK cells, confirmation, counter-screen for KCC2 modulator project, cell-based, counterscreen 1; shares compounds with KCC2 mod; HEK293 parental cells, thallium flux FluoZin2, ouabain; baseline-ratio fluorescence slope, 10–20 s after thallium; thallium flux rate (normalised fluorescence) at 10 µM; 3,700 tested, 46% active; AID 1716, 2009;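 active = thallium flux rate significantly above the same plate's solvent-only control wells, beyond their mean plus 3 SD; inconclusive = the two replicate wells gave conflicting results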
# KCC2 retest ouab: KCC2 inhibitors and activators, ouabain retest, confirmation, HEK-KCC2 cells. shares compounds with KCC2 mod. HEK293-KCC2, thallium flux FluoZin2 fluorescence; bidirectional: low = inhibitor, high = activator. raw Tl+ flux slope (below DMSO = inhibition, above = activation) at 10 µM. 3,700 tested, 48% active. AID 1717, 2009;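 active = thallium flux slope beyond 3 SD from same-plate DMSO control mean in most replicates, usually higher, sometimes lower; inconclusive = repeat tests gave conflicting results; inactive = no significant difference from controls in most replicates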;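 also: slope of initial-normalized fluorescence between seconds 10 and 20 after thallium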
# HEK293 Tl flux2: native HEK Tl+ uptake effects, second counter-screen – HEK cells, counterscreen 2, counter-screen for KCC2 modulator project, confirmation | shares compounds with KCC2 mod | 3,700 tested, 33% active | AID 1718, 2009 | HEK293 parental, thallium flux FluoZin-2 fluorescence slope | thallium flux slope at 10 µM;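 active = thallium flux slope above the same plate's solvent-control mean plus 3 SD in both duplicate wells; inconclusive = duplicate wells that disagreed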;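 also: run without ouabain in cells lacking the KCC2 cotransporter; slope of fluorescence scaled to its starting value between 10 and 20 s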
# * = called active by the depositor; i = inactive; ? = inconclusive; · = no result given. In the library only some 2.6% were active in any assay of this set; here they are far more common.
SMILES,CHT block,Rad51 HR inh,KCC2 mod,CHT allo act,KCC2 secondary,KCC2 bumet counter,KCC2 secondary2,HEK counter1,KCC2 retest ouab,HEK293 Tl flux2
Cc1ccccc1Sc1c(C#N)c(-c2ccccc2)nn1C,i,15,-0.086,i,·,·,·,·,·,·
N#Cc1c(-c2ccc(C(F)(F)F)cc2)cc(-c2ccccc2)[nH]c1=S,i,4,5*,i,0.02*,0.022*,0.04,?,0.029*,0.024*
CCCCCn1nnc2c(=O)oc3ccccc3c21,i,-9,·,i,0.014,0.0045,0.023*,0.0053*,0.01*,?
O=C(O)Cc1ccc(NC(=S)Nc2cccc(Cl)c2Cl)cc1,i,-8,9.6*,i,0.0097,0.01*,0.034,0.014*,?,0.012
Cc1noc(C)c1CSCC(=O)OCC(=O)NC1CCCCC1,i,2,·,i,0.0068,?,0.03,0.0072,0.018,0.011
COC(=O)c1ccc2c(=O)n(-c3ccccc3)c(=S)[nH]c2c1,i,0,11*,i,0.018,0.022*,0.034,0.021*,0.025*,0.023*
C=CCOC(=O)C1=C(C)NC(=O)NC1c1cc(Cl)cc(Cl)c1OC (stereo not drawn),i,·,·,i,·,·,·,·,·,·
O=C1CN(c2nc(-c3cccs3)nc3sc4c(c23)CCCC4)CCN1,i,0,16*,i,0.0075,0.0098*,0.03,0.01*,?,0.01
Cc1ccccc1NC(=O)CC(C)S(=O)(=O)c1ccc2c(c1)NC(=O)CO2 (stereo not drawn),i,·,·,i,·,·,·,·,·,·
Cc1cc(=O)oc2cc(NC(=O)c3ccnn3C)ccc12,i,·,·,i,·,·,·,·,·,·
O=C(/C=C/c1ccc2c(c1)OCO2)NCCS(=O)(=O)N1CCN(c2ccc(F)cc2)CC1,i,·,·,i,·,·,·,·,·,·
C=CCNC(=S)N/N=C/c1ccc(C)cc1C,i,11,5.2*,i,0.012,0.041*,0.035,0.018*,?,?
CCOC(=O)C1C(c2ccccc2)C(C(=O)OCC)S(=O)(=O)C(CCN(CC)CC)S1(=O)=O (stereo not drawn),i,·,-0.64,i,·,·,·,·,·,·
COc1cc(OC)c(C(=O)/C=C/c2ccccc2)c(O)c1O,i,2,-1.5*,i,0.0059,?,0.026*,0.007,?,0.011
COc1ccc(C(=O)c2ccc(OC)cc2O)c(O)c1,i,0,5.8*,i,0.0088,0.0053,0.029,0.0072,0.026,0.0097
FC(F)(F)c1cccc(NCc2n[nH]c(=S)n2C2CCCCC2)c1,i,19,5.9*,i,0.009,0.019*,0.035,?,?,0.011

# From PubChem
